Measured values published in ChEMBL document CHEMBL1158161, “Study of chemical stability of antivirally active 5-azacytosine acyclic nucleoside phosphonates using NMR spectroscopy” (Bioorg Med Chem, 2008).
Converted amounts (≈) assume the structure as drawn.

Columns and labels:
[1] = Stability in 1 M glycine solution at pH 5.8 assessed as half life; format: physicochemical
Procedure, shortened: (§1)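 Hydrolytic decomposition was followed by ¹H NMR on 30 mg samples in D₂O, with spectra recorded periodically. Media were 1 M glycine (pH 5.75), PBS (pH 7.4, phosphate with NaCl), or 50 mM phosphate at pH 4.0 or 10.0. Buffers were made in H₂O, lyophilized and redissolved in D₂O. Low-field signals were integrated to give a rate constant k and a half-life.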

[2] = Stability in PBS at pH 7.4 assessed as half life; format: physicochemical; procedure, shortened: as §1
[3] = Stability in phosphate buffer at pH 10.0 assessed as half life; format: physicochemical; procedure, shortened: as §1
[4] = Stability in phosphate buffer at pH 4.0 assessed as half life; format: physicochemical; procedure, shortened: as §1
[5] = test system: Human alphaherpesvirus 1; assay: Antiviral activity against HSV1; format: functional, organism-based
[6] = test system: Vaccinia virus; assay: Antiviral activity against vaccinia virus; format: functional, organism-based; details: Orthopoxvirus vaccinia
[7] = test system: Human betaherpesvirus 5; assay: Antiviral activity against HCMV; format: functional, organism-based
[8] = test system: Human alphaherpesvirus 3; assay: Antiviral activity against VZV; format: functional, organism-based
[9] = test system: Human betaherpesvirus 6; assay: Antiviral activity against HHV6; format: functional, organism-based
[10] = Stability in PBS assessed as half life; format: physicochemical; procedure, shortened: as §1
[11] = Cytotoxicity against HEL cells; format: cell-based; details: human
[12] = Stability in 1 M glycine solution assessed as half life; format: physicochemical; procedure, shortened: as §1

For Nc1ncn(C[C@H](O)CO)c(=O)n1, the half-life [1] was 15.8 days, the half-life [2] was 19.6 days and the half-life [3] was 10.3 days. It also gave a half-life [4] of 17.8 days.

CCCCCCCCCCCCCCCCCCOP1(=O)CO[C@@H](Cn2cnc(N)nc2=O)CO1 (stereo not given in full) gave an EC50 [5] of 0.003 µg/mL (≈ 0.00583 µM), an EC50 [6] of 0.037 µg/mL (≈ 0.0719 µM) and an EC50 [7] of no more than 0.00014 µg/mL. For the same compound, the EC50 [8] was no more than 0.00014 µg/mL and the EC50 [9] was 0.008 µg/mL (≈ 0.0155 µM).

Compound NC(N)=NC(=O)NC[C@H]1COP(=O)(O)CO1 has a half-life [10] of 29.7 days, a CC50 [11] greater than 100 µg/mL and an MCC [11] greater than 100 µg/mL. The half-life [12] was 14.7 days.

Compound NC(N)=NC(=O)NCCOCP(=O)(O)O has a half-life [10] of 39.3 days, a CC50 [11] greater than 100 µg/mL and an MCC [11] greater than 100 µg/mL. For the same compound, the half-life [12] was 26.2 days.

NC(N)=NC(=O)NC[C@@H](COC=O)OCP(=O)(O)O showed a half-life [10] of 4.98 days, a CC50 [11] greater than 100 µg/mL and an MCC [11] greater than 100 µg/mL. For the same compound, the half-life [12] was 4.75 days.

NC(N)=NC(=O)NC[C@H](O)CO gave a half-life [10] of 19.6 days, a CC50 [11] greater than 100 µg/mL and an MCC [11] greater than 100 µg/mL. For the same compound, the half-life [12] was 16.1 days.
